Measurements reported in ChEMBL document CHEMBL1255220, “Synthesis and antitumor effect in vitro and in vivo of substituted 1,3-dihydroindole-2-ones” (J Med Chem, 2010).
Calls of active or inactive are those of the source. No cut-off for these calls is given here.

Legend:
[1] = system: MCF7; test: Cytotoxicity against human MCF7 cells after 72 hrs by WST-1 assay; type: functional, cell-based
Method in brief: (§1)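 Cells seeded at 3×10³/well; next day serially diluted compound added in triplicate; 72 h at 37 °C, 5% CO₂. Viable cells measured with WST-1 reagent (1 h), absorbance 450 nm minus 690 nm reference. IC50 is mean ± SD of at least two experiments run in triplicate. MCF-7 grown in DMEM, PC3 in RPMI, each with 10% serum.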

[2] = system: PC-3; test: Cytotoxicity against human PC3 cells after 72 hrs by WST-1 assay; type: functional, cell-based; method in brief: as §1
[3] = system: PC-3; test: Antitumor activity against human PC3 cells xenografted in sc dosed NMRI mouse assessed as tumor regression dose; type: functional
Method in brief: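 1e7 PC3 cells (grown in RPMI + 10% FBS) in PBS/Matrigel 1:1 injected sc into female NMRI nude mice or female NIH-RNU nude rats. Compound dosed iv three times per week. Tumour regression dose recorded. Rat effective doses were estimated from mouse xenografts using a 0.5 mouse-to-rat conversion factor.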

[4] = system: PC-3; test: Antitumor activity against human PC3 cells xenografted in sc dosed rat assessed as tumor regression dose; type: functional
[5] = Therapeutic index, ratio of MTD in rat to ED50 for antitumor activity against human PC3 cells xenografted in rat; type: cell-based, PC-3; settings: in vivo, read-out: TI
Method in brief: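 PC3 human prostate cancer cells (1e7, grown in RPMI + 10% FBS, suspended in PBS + Matrigel) were implanted sc in female nude rats (NIHRNU-M) or nude mice (NMRI/nude), with iv dosing 3×/week. Rat MTD came from a single iv dose. Effective rat doses were estimated from mouse xenografts using a mouse-to-rat conversion factor of 0.5. Index = rat toxic dose / rat effective dose.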

[6] = Toxicity in iv dosed rat assessed as maximum tolerated dose; settings: in vivo
[7] = target: Eukaryotic translation initiation factor 2 subunit 1 (Homo sapiens) (UniProt P05198); test: Inhibition of eIF2alpha autophosphorylation in human A2780 cells; type: cell-based
Method in brief: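 MCF-7 (DMEM) and A2780 (RPMI 1640) cells, together with sublines made resistant by culture in rising concentrations of the parent oxindole, were treated with compound for 4 and 24 h respectively. Lysates (20 μg protein) separated by SDS-PAGE and blotted onto nitrocellulose. Phospho-eIF2α read by western blot: milk block, primary antibody overnight at 4 °C, HRP secondary antibody.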

[8] = target: Eukaryotic translation initiation factor 2 subunit 1 (Homo sapiens) (UniProt P05198); test: Induction of eIF2alpha phosphorylation in human MCF7 cells
[9] = AUC in mouse at 5 mg/kg, iv; type: ADME, organism-based; parameters: dose 5 mg/kg, route intravenous; settings: plasma
Method in brief: (§2)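 Compound given as single iv dose to mice or rats. Plasma samples prepared by protein precipitation with acetonitrile containing 1 μg/mL internal standard (3:1 v/v). Analysed by UPLC-MS/MS on a C18 reversed-phase column at 40 °C with an acetonitrile–0.05% formic acid gradient. Half-life and AUC (h ng/mL) derived from the plasma levels.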

[10] = Half life in mouse at 5 mg/kg, iv; type: ADME, organism-based; parameters: dose 5 mg/kg, route intravenous; settings: in vivo; method in brief: as §2
[11] = Half life in rat at 2.5 mg/kg, iv; type: ADME, organism-based; parameters: dose 2.5 mg/kg, route intravenous; settings: in vivo; method in brief: as §2
[12] = AUC in rat at 2.5 mg/kg, iv; type: ADME, organism-based; parameters: dose 2.5 mg/kg, route intravenous; settings: plasma; method in brief: as §2
[13] = Half life in rat at 5 mg/kg, iv; type: ADME, organism-based; parameters: dose 5 mg/kg, route intravenous; settings: in vivo; method in brief: as §2
[14] = AUC in rat at 5 mg/kg, iv; type: ADME, organism-based; parameters: dose 5 mg/kg, route intravenous; settings: plasma; method in brief: as §2

Eukaryotic translation initiation factor 2 subunit 1 (Homo sapiens), sequence (P05198 whole entry): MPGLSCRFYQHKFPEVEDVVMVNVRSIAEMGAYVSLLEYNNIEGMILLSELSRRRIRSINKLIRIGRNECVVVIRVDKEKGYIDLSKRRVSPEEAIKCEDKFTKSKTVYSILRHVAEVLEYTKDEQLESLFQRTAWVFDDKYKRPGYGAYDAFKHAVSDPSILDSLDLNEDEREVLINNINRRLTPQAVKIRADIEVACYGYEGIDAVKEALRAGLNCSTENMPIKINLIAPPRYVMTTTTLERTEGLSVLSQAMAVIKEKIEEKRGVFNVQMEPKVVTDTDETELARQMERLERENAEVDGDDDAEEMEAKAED

Row | Compound | IC50 ([1]; Homo sapiens, MCF7, 72 h) [nM] | IC50 ([2]; Homo sapiens, PC-3, 72 h) [nM] | other results
1 | COc1ccc2c(c1C)NC(=O)[C@]2(c1ccc(O)cc1)C1CCCCCC1 | 0.48 | 2 | –
2 | COc1ccc2c(c1C)NC(=O)[C@@]2(c1ccc(O)cc1)C1CCCCCC1 | > 1000 | > 1000 | –
3 | O=C1Nc2c(C(F)(F)F)cccc2C1(c1ccc(O)cc1)C1CCCCCC1 (racemic) | 9.7 | 91 | Activity [3]: 20 mg/kg; Activity [4]: >20 mg/kg; selectivity ratio [5]: 4; MTD [6]: 40 mg/kg
4 | O=C1Nc2c(C(F)(F)F)cccc2C1(c1ccc(O)cc1)n1ccnc1 (racemic) | > 1000 | > 1000 | inhibition [7]: inactive; induction [8]: inactive
5 | Cc1cc(C)c2c(c1)C(c1ccc(O)cc1)(c1ccc(F)cc1)C(=O)N2 (racemic) | 40 | 209 | –
6 | Cc1cc(C)c2c(c1)C(c1ccc(O)cc1)(C1CCCCCC1)C(=O)N2 (racemic) | > 1000 | > 1000 | –
7 | Cc1cc(F)cc2c1NC(=O)C2(c1ccc(O)cc1)C1CCCCCC1 (racemic) | > 1000 | > 1000 | –
8 | Cc1ccc2c(c1C)NC(=O)C2(c1ccc(O)cc1)C1CCCCCC1 (racemic) | 19 | > 1000 | –
9 | Cc1c(F)ccc2c1NC(=O)C2(c1ccc(O)cc1)C1CCCCCC1 (racemic) | 20 | 30 | –
10 | Cc1c(Cl)ccc2c1NC(=O)C2(c1ccc(O)cc1)C1CCCCCC1 (racemic) | 51 | 150 | –
11 | Cc1ccc2c(c1Cl)NC(=O)C2(c1ccc(O)cc1)C1CCCCCC1 (racemic) | 2.8 | 17 | –
12 | COc1ccc2c(c1C)NC(=O)C2(c1ccc(O)cc1)C1CCCC1 (racemic) | 1 | 111 | –
13 | COc1ccc2c(c1C)NC(=O)C2(c1ccc(O)cc1)C1CCCCC1 (racemic) | 14 | 28 | –
14 | O=C1Nc2c(ccc(F)c2F)C1(c1ccccc1)c1ccc(O)cc1 (racemic) | 7.1 | 8.9 | –
15 | O=C1Nc2c(ccc(F)c2F)C1(c1ccc(O)cc1)c1ccc(F)cc1 (racemic) | 2.6 | 8.6 | Activity [3]: 2.5 mg/kg; Activity [4]: <2.5 mg/kg; selectivity ratio [5]: 2; AUC [9]: 1910 ng·h/mL; half-life [10]: 2.1 h; half-life [11]: 0.8 h; AUC [12]: 2530 ng·h/mL; MTD [6]: 2.5 mg/kg
16 | COc1ccc(C2(c3ccc(O)cc3)C(=O)Nc3c2ccc(F)c3F)cc1 (racemic) | – | – | IC50 ([1]; mcf7): 6.3 nM; IC50 ([2]; pc-3): 2.2 nM
17 | Cc1ccc(C2(c3ccc(O)cc3)C(=O)Nc3c2ccc(F)c3F)cc1 (racemic) | 1.7 | 0.8 | –
18 | O=C1Nc2c(ccc(F)c2F)C1(c1ccc(O)cc1)C1CCCCC1 (racemic) | – | – | IC50 ([1]; mcf7): 13 nM; IC50 ([2]; pc-3): 32 nM; Activity [3]: 10 mg/kg; Activity [4]: <10 mg/kg; selectivity ratio [5]: 2; AUC [9]: 3550 ng·h/mL; half-life [10]: 1.6 h; half-life [13]: 1.1 h; AUC [14]: 1350 ng·h/mL; MTD [6]: 10 mg/kg
19 | CCOc1ccc(C2(c3ccc(O)cc3)C(=O)Nc3c2ccc(F)c3F)cc1 (racemic) | 11 | 24 | –
20 | CCCOc1ccc(C2(c3ccc(O)cc3)C(=O)Nc3c2ccc(F)c3F)cc1 (racemic) | 356 | > 1000 | –

Row | Compound | IC50 ([1]; Homo sapiens, MCF7, 72 h) [nM] | IC50 ([2]; Homo sapiens, PC-3, 72 h) [nM] | other results
21 | CCCCCOc1ccc(C2(c3ccc(O)cc3)C(=O)Nc3c2ccc(F)c3F)cc1 (racemic) | > 1000 | > 1000 | –
22 | COc1ccc(C2(c3cccc(O)c3)C(=O)Nc3c2ccc(F)c3F)cc1 (racemic) | 196 | 145 | –
23 | O=C1Nc2c(ccc(F)c2F)C1(c1ccc(O)cc1)c1ccc(F)c(F)c1 (racemic) | 7.8 | 19 | –
24 | O=C1Nc2c(ccc(F)c2F)C1(c1ccc(O)cc1)c1cccs1 (racemic) | 82 | 0.3 | AUC [9]: 395 ng·h/mL; half-life [10]: 0.4 h; half-life [11]: 0.7 h; AUC [12]: 2630 ng·h/mL
25 | O=C1Nc2c(ccc(F)c2F)C1(c1ccncc1)c1ccc(O)cc1 (racemic) | 37 | 110 | –
26 | O=C1Nc2c(ccc(F)c2F)C1(c1ccc(O)cc1)c1cccnc1 (racemic) | 63 | > 1000 | –
27 | CCCC1(c2ccc(O)cc2)C(=O)Nc2c1ccc(F)c2F (racemic) | > 1000 | > 1000 | –
28 | CCCCCC1(c2ccc(O)cc2)C(=O)Nc2c1ccc(F)c2F (racemic) | 96 | 1.1 | –
29 | O=C1Nc2c(ccc(F)c2F)C1(c1ccc(O)cc1)C1CCCC1 (racemic) | 12 | 8.2 | AUC [9]: 1850 ng·h/mL; half-life [10]: 3.7 h; half-life [11]: 1.1 h; AUC [12]: 2400 ng·h/mL
30 | O=C1Nc2c(ccc(F)c2F)C1(c1ccc(O)cc1)C1CCCCCC1 (racemic) | 1.2 | 12 | Activity [3]: 10 mg/kg; selectivity ratio [5]: 8; AUC [9]: 694 ng·h/mL; half-life [10]: 1.3 h; half-life [13]: 2.1 h; AUC [14]: 2290 ng·h/mL; MTD [6]: > 40 mg/kg
31 | O=C1Nc2c(ccc(F)c2F)C1(c1ccc(O)cc1)C1CCCCCCC1 (racemic) | > 1000 | > 1000 | –
32 | O=C1Nc2c(ccc(F)c2F)C1(CC1CCCCC1)c1ccc(O)cc1 (racemic) | 102 | > 1000 | –
33 | O=C1Nc2c(ccc(F)c2F)C1(Cc1ccccc1)c1ccc(O)cc1 (racemic) | > 1000 | > 1000 | –
34 | O=C1Nc2ccccc2C1(c1ccc(O)cc1)c1ccc(F)cc1 (racemic) | 28 | > 1000 | –
35 | O=C1Nc2ccccc2C1(c1ccc(O)cc1)C1CCCCCC1 (racemic) | 247 | > 1000 | –
36 | Cc1cccc2c1NC(=O)C2(c1ccc(O)cc1)C1CCCCCC1 (racemic) | > 1000 | > 1000 | –
37 | COc1ccc(C2(c3ccc(O)cc3)C(=O)Nc3c2ccc(F)c3F)cc1 (stereo in doubt; form 1) | – | – | IC50 ([1]; mcf7): 2.1 nM; IC50 ([2]; pc-3): 2 nM
38 | O=C1Nc2c(ccc(F)c2F)C1(c1ccc(O)cc1)C1CCCCC1 (stereo in doubt; form 1) | – | – | IC50 ([1]; mcf7): 18 nM; IC50 ([2]; pc-3): 9.2 nM
39 | COc1ccc(C2(c3ccc(O)cc3)C(=O)Nc3c2ccc(F)c3F)cc1 (stereo in doubt; form 2) | – | – | IC50 ([1]; mcf7): > 1000 nM; IC50 ([2]; pc-3): > 1000 nM
40 | O=C1Nc2c(ccc(F)c2F)C1(c1ccc(O)cc1)C1CCCCC1 (stereo in doubt; form 2) | – | – | IC50 ([1]; mcf7): > 1000 nM; IC50 ([2]; pc-3): > 1000 nM
